This is an account of results in PubChem BioAssay.

A short description of assay [1]: OD615 S. cerevisiae growth inhibition, permissive medium, pilot counter-assay, permissive growth control for S. cerevisiae lifespan shortening project (AID 705). The conditions noted are these: OD615, 24 h, at 10 µM, hits give high values. The gist of the method: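 System: engineered DeaD yeast; Medium: permissive raffinose/galactose medium; Compound dosing: 10 µM single dose, 0.25% DMSO; Incubation: 4 h cell pre-growth, 24 h exposure at 30 °C; Technique: OD at 615 nm; Evaluation: growth inhibition from lowered OD615 after 24 h.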

Assay [2] can be described thus: Restrictive medium S. cerevisiae growth inhibition, OD615, pilot screen of yeast lifespan reduction project, restrictive growth control (AID 706;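 active = growth inhibition above a set limit, 3 SD over mean compound inhibition, in both replicates, cut at about 43% in these data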;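 also: modified DeaD lifespan yeast strain shifted to restrictive glucose medium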). The conditions noted are these: OD615, 48 h, at 10 µM, hits give high values. The gist of the method:
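Material: modified S. cerevisiae; buffer or medium: CSMM-D glucose medium; doses: one concentration, 10 µM final, 0.25% DMSO; incubation: 48 h compound exposure at 30 °C; detection: optical density at 615 nm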

The nature of assay [3]: viability gain of MRP-1-high H69AR cells under doxorubicin, pilot screen, MRP-1 activator project, CellTiter-Glo, duplicate (AID 807;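 active = viability increase at or above a cutoff of the median across tested compounds plus 3 SD, cut at about 8.5% in these data, passing the limit was not always enough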;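 also: compound pretreatment 18-22 h then 72 h combined with doxorubicin; 0% = doxorubicin alone and 100% = vehicle without doxorubicin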). The conditions noted are these: H69AR viability with doxorubicin, CellTiter-Glo luminescence; at 10 µM; hits give high values. A general note: In ATP-based viability assays light output follows the ATP content of the culture.
Assay [4] is described as follows: growth suppression of beta-catenin knockout HCT116, pilot screen, human colon tumor cells (AID 823;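 active = cell viability at or below a set limit in both duplicate runs, the limit being the all-compound median minus 4 SD, cut at about 23% in these data, passing the limit was not always enough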;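 also: 0% = wells killed by 20 µM Hyamine and 100% = untreated DMSO cell wells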). The conditions noted are these: CellTiter-Glo, 60 h, at 10 µM, hits give low values.
Assay [5] is described as follows: growth suppression of PTEN-deleted HCT116, pilot screen, cell-based, HCT116 clonal line, CellTiter-Glo (AID 824;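 active = viability at or below 27.92% in each of two runs, the all-compound median minus 4 SD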;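 also: 0% = 20 µM Hyamine control and 100% = vehicle cell control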). The conditions noted are these: 60 h, at 10 µM, hits give low values.
A short description of assay [6]: inhibitors of the yeast RAM network, pilot screen, dse1pr::URA3 reporter, 5-FOA selection (AID 869;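 active = inhibition over a set limit, the all-compound mean plus 3 SD, in both replicate runs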;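 also: 0% = DMSO wells with no growth and 100% = 10 µM 1-NA-PP1 with full growth; RAM network block rescues cells from 5-FOA so hits raise OD615 growth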). The conditions noted are these: S. cerevisiae dse1pr::URA3 5-FOA growth, OD615, 2 d; at 10 µM; hits give high values; strain carries analog-sensitive mutant Cbk1 kinase.
A short description of assay [7]: RAM signaling pathway blockade in yeast – S. cerevisiae, Pdr1DBD-CYC8 efflux-inhibited sensitized strain, primary screen (AID 1298;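 active = RAM network inhibition above 8.4% in each of two replicates, 3 SD over the compound average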;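 also: 0% = DMSO untreated cells without growth and 100% = 10 µM 1-NA-PP1 full growth; higher means more yeast growth rescued from 5-FOA killing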). The conditions noted are these: S. cerevisiae cbk1-as DSE1-URA3 strain, 5-FOA growth OD615, 2 d; at 50 µM; hits give high values.

A number with no mark means an inactive call. Records with an inconclusive call do not appear. The source made the active and inactive calls.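 The calls were made as follows, unless noted: active = growth inhibition above 25% in both replicates, a cutoff set 3 SD above the mean; inconclusive = above 25% in only one replicate; inactive = the rest.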

The viability is a read-out of living cells in per cent, often relative to untreated cells. Usually inhibition stands for the change of the read-out against control, counted positive when it falls.

For `CCOc1ccc(N(CC(=O)OC)S(=O)(=O)c2c(C)noc2C)cc1`, the growth inhibition in assay [1] was 3.84%; in assay [2], -0.545%. In addition, in assay [3], the viability increase was -1.21%. For the same molecule, the figures for the viability in assay [4] and in assay [5] were 87.4% and 95.1%, respectively. In assay [6], the inhibition was -0.69%. Further, the RAM network inhibition in assay [7] is -0.31%.
In the case of `CN(C)S(=O)(=O)c1ccc2c(c1)c(=O)c(C(=O)N1CCOCC1)cn2C`, the growth inhibition in assay [1] is -8.25%; in assay [2], 2.44%. Besides, the viability increase in assay [3] was 0.13%. The viability in assay [4] is 103%; in assay [5] it was 89.4%. In addition, the inhibition in assay [6] was 1.79%. For the same molecule, the RAM network inhibition in assay [7] is -0.67%.
In the case of `Cc1nc(C)c(C(=O)Nc2ccccc2)s1`, the growth inhibition was -0.755% in assay [1] and -6.96% in assay [2]. Moreover, the viability increase in assay [3] is -0.17%. Also, the viability in assay [4] is 98.4%; in assay [5], 88.3%. Besides, the inhibition in assay [6] is 0.68%. Also, the RAM network inhibition in assay [7] was 3.02%.
With `O=S(=O)(c1cc(Cl)ccc1Cl)N1CCN(Cc2ccc3c(c2)OCO3)CC1`, the growth inhibition in assay [1] is -18.5%; in assay [2], -8.86%. Also, in assay [3], the viability increase is 0.21%. Further, the viability in assay [4] was 94.8%; in assay [5], 83.7%. The inhibition in assay [6] is 0.37%. In addition, the RAM network inhibition in assay [7] is 2.23%.
As for `CN1CCN(C(=O)C2CCCCC2C(=O)O)CC1` (stereo not drawn), the growth inhibition in assay [1] is 0.81%; in assay [2] it was -12.5%. For the same molecule, the viability increase in assay [3] was -1.14%. Further, the viability in assay [4] is 99.4%; in assay [5], 99.1%. Also, in assay [6], the inhibition is 2.02%. The RAM network inhibition in assay [7] is -0.26%.
Regarding `CCOC(=O)C1CCCN(c2c(NCCCN3CCCC(C)C3)c(=O)c2=O)C1` (stereo not drawn), the growth inhibition was 3.9% in assay [1] and 3.15% in assay [2]. Also, in assay [3], the viability increase was -0.04%. The viability in assay [4] is 99.1%; in assay [5], 94.4%. In addition, the inhibition in assay [6] is 2.96%. Besides, the RAM network inhibition in assay [7] was -0.87%.
Consider `COc1ccc(CNC(=O)c2cc(C3CC3)on2)cc1`, for which the values for the growth inhibition in assay [1] and in assay [2] were -3.07% and 6.49%, respectively. Besides, in assay [3], the viability increase was -1.95%. The figures for the viability in assay [4] and in assay [5] were 94.3% and 95.5%, respectively. Moreover, the inhibition in assay [6] is -0.84%. The RAM network inhibition in assay [7] was -2.3%.
Turning to `O=C(Nc1ccc2nc3n(c(=O)c2c1)CCCCC3)c1ccccn1`, the growth inhibition in assay [1] was -2.29%; in assay [2] it was 2.34%. Also, the viability increase in assay [3] was 1.28%. The viability was 102% in assay [4] and 107% in assay [5]. Also, in assay [6], the inhibition was 0.8%. For the same molecule, the RAM network inhibition in assay [7] was -2.05%.
As for `O=C(c1cc2ccccn2n1)N1CCN(c2ccccn2)CC1`, the growth inhibition in assay [1] is -2.62%; in assay [2] it was 7.25%. For the same molecule, the viability increase in assay [3] is 2.16%. For the same molecule, the viability in assay [4] is 103%; in assay [5] it was 106%. The inhibition in assay [6] is 0.94%. The RAM network inhibition in assay [7] was 4.4%.
As to `Cc1cccc(N2C(=O)SC(N(CC(=O)O)c3cccc(C)c3)C2=O)c1` (stereo not drawn), the growth inhibition in assay [1] is -12.5%; in assay [2], 15.6%. The viability increase in assay [3] was -3.96%. Further, the viability in assay [4] was 103%; in assay [5] it was 99.1%. Besides, in assay [6], the inhibition is 1.24%. In addition, the RAM network inhibition in assay [7] is 5.06%.
On to `N/C(CC(=O)Nc1cccc(C(F)(F)F)c1)=N/O`, for which the growth inhibition in assay [1] is -0.19%; in assay [2], 2.58%. For the same molecule, the viability increase in assay [3] is -1.91%. Further, the viability is 96.5% in assay [4] and 101% in assay [5]. In addition, in assay [6], the inhibition was 1.16%. For the same molecule, the RAM network inhibition in assay [7] is 4.4%.
For the molecule `Cc1ccccc1NS(=O)(=O)c1cccc(-c2nnc(-c3ccccc3)o2)c1`, the results for the growth inhibition in assay [1] and in assay [2] were -8.74% and -5.78%, respectively. Besides, the viability increase in assay [3] is -0.75%. Also, the viability in assay [4] was 93.6%; in assay [5], 85.7%. Further, in assay [6], the inhibition is 3.65%. The RAM network inhibition in assay [7] is 4.08%.
As to `O=C(Cn1nnc(-c2ccccc2F)n1)Nc1cccc2ncccc12`, the growth inhibition in assay [1] was 1.42%; in assay [2], -14.2%. Also, in assay [3], the viability increase is -2.32%. Besides, the viability in assay [4] was 103%; in assay [5] it was 98%. For the same molecule, the inhibition in assay [6] is 1.36%. Moreover, the RAM network inhibition in assay [7] is 2.23%.
In the case of `COc1ccc(-n2c(Cc3cccn3C)nnc2SCC(=O)N2CCCC2)cc1`, the growth inhibition in assay [1] is 11.1%; in assay [2], 49.5% (active). In addition, the viability increase in assay [3] was -0.77%. Moreover, the values for the viability in assay [4] and in assay [5] were 96.1% and 98.5%, respectively. In assay [6], the inhibition was 0.04%. Further, in assay [7], the RAM network inhibition is 0.93%.
